Screening results deposited in PubChem by The Scripps Research Institute Molecular Screening Center.
TLR4 MyD88 comp = inhibitors of TLR4-MyD88 association in cells, primary screen, cell-based, HeLa CL3-4, BLA complementation, FRET ratio | Toll-like receptor 4 (Homo sapiens) + Myeloid differentiation primary response protein … | HeLa CL3-4 TLR4/MyD88 BLA complementation | inhibition, % at 8.4 µM | 200,000 compounds, 0.18% hits; in the data active = inhibition above about 25%;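 also: 0% = vehicle and 100% = reference inhibitor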
NOD2 RIPK2 PPI = NOD2-RIPK2 binding disruptors in cells, primary screen, fluorescence, CHO cells, BLA complementation | 360,000 compounds, 0.38% hits | CCF4 ratio | inhibition, % at 4.98 µM; in the data active = inhibition above about 21%;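 also: 0% = vehicle only and 100% = reference blocker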
TLR9-MyD88 block = inhibitors of TLR9-MyD88 association in cells, primary screen, cell-based, CHO, BLA complementation, fluorescence. CCF4 FRET ratio. inhibition, % at 4.98 µM. 340,000 compounds, 0.21% hits. AID 504734, 2011;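 active = inhibition above the mean over all tested compounds plus 3 SD, cut at about 21% in these data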;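 also: 0% = DMSO only wells and 100% = clavulanate BLA inhibitor control wells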
MC4R antag cAMP = MC4R antagonists of cAMP signaling, primary screen, cell-based, TR-FRET, antagonist arm of biased-ligand search; 360,000 compounds, 0.48% hits; AID 540295, 2011; Melanocortin receptor 4 (Homo sapiens), P32245; inhibition, % at 6.5 µM; MC4R-expressing cells, MTII-stimulated cAMP, LANCE TR-FRET;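 active = inhibition above its plate's cutoff, the mean of tested wells on that plate plus 3 SD, cut at about 29% in these data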;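 also: 0% = Melanotan II alone and 100% = Melanotan II plus saturating MCL0020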
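Assay system: human MC4R-expressing U2OS cells; reagent: Melanotan II stimulation of cells; dosing: 6.5 µM single dose; timing: compound 30 min, challenge 1 h, detection 1 h; signal: TR-FRET cAMP assay; replicates: one well per compound, no replicates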
MC4R barr agon = MC4R agonists recruiting beta-arrestin, primary screen, cell-based, luminescence, agonist arm of biased-ligand search | Melanocortin receptor 4 (Homo sapiens), P32245 | U2OS MC4R beta-arrestin complementation; percent of melanotan II response, DMSO zero | activation, % at 8.9 µM | 360,000 compounds, 0.98% hits | AID 540308, 2011;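 active = activation above a per-plate cutoff, the mean activation of sample wells on that plate plus 3 SD, cut at about 8% in these data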
MC4R barr ag = MC4R beta-arrestin agonists, retest, confirmation, cell-based, luminescence, U2OS | AID 602192, 2012 | shares compounds with MC4R barr agon | 2,400 compounds, 31% hits | U2OS MC4R beta-arrestin recruitment; scaled DMSO 0%, Melanotan II 100% | activation, % at 8.9 µM;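 active = mean activation across replicates above the hit cutoff set in the earlier primary screen, cut at about 8% in these data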
MOR DOR agonist = agonists of MOR-DOR heterodimerization, counter-screen for MC4R biased agonist project, cell-based, luminescence; shares compounds with MC4R barr agon; U2OS PathHunter beta-arrestin, beta-gal luminescence; percent of deltorphin B response, DMSO zero; activation, % at 9.2 µM; 2,400 compounds, 5.8% hits; AID 602194, 2012;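 active = mean activation across replicates exceeds the hit threshold derived in the earlier primary screen, cut at about 18% in these data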;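 also: 100% = deltorphin B at 0.9 µM final and 0% = DMSO alone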
Target sequence (P35372 whole entry, looked up): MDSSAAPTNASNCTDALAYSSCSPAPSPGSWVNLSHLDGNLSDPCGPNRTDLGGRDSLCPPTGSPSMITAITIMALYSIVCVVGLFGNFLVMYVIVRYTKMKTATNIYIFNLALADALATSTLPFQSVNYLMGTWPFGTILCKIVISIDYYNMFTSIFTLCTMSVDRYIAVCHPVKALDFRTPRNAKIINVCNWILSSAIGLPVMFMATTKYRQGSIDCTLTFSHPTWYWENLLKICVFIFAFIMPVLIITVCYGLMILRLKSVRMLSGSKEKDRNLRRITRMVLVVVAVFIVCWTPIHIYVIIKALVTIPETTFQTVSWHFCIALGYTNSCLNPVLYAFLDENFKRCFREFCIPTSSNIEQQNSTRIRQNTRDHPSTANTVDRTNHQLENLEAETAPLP
Target sequence (P41143 whole entry, looked up): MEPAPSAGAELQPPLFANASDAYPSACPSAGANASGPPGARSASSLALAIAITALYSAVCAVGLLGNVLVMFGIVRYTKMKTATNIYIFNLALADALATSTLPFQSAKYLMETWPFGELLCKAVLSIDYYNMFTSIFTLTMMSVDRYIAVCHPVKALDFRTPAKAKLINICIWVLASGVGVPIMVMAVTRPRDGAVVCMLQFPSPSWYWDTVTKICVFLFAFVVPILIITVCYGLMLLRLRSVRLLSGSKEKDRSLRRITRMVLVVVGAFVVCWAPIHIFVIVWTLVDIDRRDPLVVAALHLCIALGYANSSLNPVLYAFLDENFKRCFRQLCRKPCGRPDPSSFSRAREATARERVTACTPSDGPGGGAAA
* marks the source's active call; other numbers are inactive results; . = no result given. This is a sample that favours compounds with a hit; in the whole collection about 1.8% have one here.

SMILES	TLR4 MyD88 comp	NOD2 RIPK2 PPI	TLR9-MyD88 block	MC4R antag cAMP	MC4R barr agon	MC4R barr ag	MOR DOR agonist
CC(C)(C)c1ccc(S(=O)(=O)NNC(=O)c2cc3ccccc3[nH]2)cc1	.	3	-8	10	17*	8	16
COc1ccc(-c2cc(C(=O)Nc3cnn(Cc4ccccc4C)c3)no2)cc1OC	3	-9	-6	-1	12*	3	9
Nc1cccc(-c2nc3cc(S(=O)(=O)c4ccc5oc(-c6cccc(N)c6)nc5c4)ccc3o2)c1	15	-8	7	-2	14*	5	8
C/C(=N\Nc1nncc2ccccc12)c1cccc(OC(F)F)c1	.	-11	-5	7	17*	0	6
C[C@]12CCC(O)CC1=CCC1C2CC[C@]2(C)/C(=N\NC(N)=S)CCC12 (some centres undefined)	.	-4	-5	4	4	.	.
CN(C)CCOc1nc(-c2ccccc2)nc2c1oc1ccccc12	-2	-3	-2	-1	16*	4	6
NS(=O)(=O)c1ccc(CCNc2ccn3nc(-c4cccc(C(F)(F)F)c4)cc3n2)cc1	.	3	.	22	7	.	.
COc1ccccc1-c1cnc(C(O)c2ccc(C)cc2C)[nH]1 (centres undefined)	.	-4	.	11	-3	.	.
O=C(CNC(=O)c1ccco1)NCC(=O)OCC(=O)c1ccc(Cl)c([N+](=O)[O-])c1	.	12	-3	10	-2	.	.
O=C(COC(=O)CCCN=C1NS(=O)(=O)c2ccccc21)NC(=O)NC1CCCC1	-12	-3	7	13	-2	.	.
Cc1ccc(NC(=O)c2cc(S(=O)(=O)Nc3ccc(C)cc3)cs2)cc1	-12	5	-18	-3	9.6*	13*	17
COc1ccccc1CNC(=O)c1cc2c(=O)[nH]c3ccccc3c2n1C	1	.	.	.	.	.	.
FC(F)(F)c1ccccc1Cc1c(-c2ccc(Cl)cc2)nc2ccc(Br)cn12	.	5	.	.	.	.	.
C=CCn1c(O)c(C2=c3ccccc3=NC2=O)s/c1=N/c1nccs1	10	0	-4	-4	10*	0	4
Cc1ccc(NC(=O)/C(C#N)=C/c2ccc(Sc3nc(C)cc(C)n3)o2)cc1	3	-9	-3	18	23*	6	22*
O=C1Nc2ccccc2/C1=C/c1cnc(-c2ccccc2)[nH]1	.	10	11	-4	20*	25*	4
CC(=O)Nc1cc(-c2ccc(C(=O)NC3CC3)cc2)cn2c(-c3cccc(C(F)(F)F)c3)cnc12	.	1	.	22	11*	20*	3
Cc1ccccc1C(=O)c1cccn1CC(=O)NCCCN1CCCCC1	.	8	4	6	0	.	.
Cc1csc(=O)n1CC(=O)OCC(=O)Nc1ccc(Cl)cc1F	.	0	4	4	-2	.	.
O=C1COc2ccc(C(=O)COC(=O)c3sc4ccccc4c3Cl)cc2N1	1	-1	1	2	12*	4	4
Cc1cccc(NC(=O)c2cc([N+](=O)[O-])ccc2Cl)c1O	-10	-1	3	11	-4	.	.
CC(=O)Nc1cc(-c2ccc(C(=O)N3CCOCC3)cc2)cn2c(-c3cccc(C(C)=O)c3)cnc12	.	-19	.	19	2	.	.
